Positions of bridges follow the written chain, without caps; N, C: chain ends. Residues, ends and D or L forms follow the SMILES beside them. No end group written: not given here.
Legend:
Type in all cases: cell-based
[1] = target: T1, m-CTR:m-RAMP2 (Mus musculus, UniProt Q60755+Q9WUP0, P10T); test: cAMP production, agonist concentration-response, transfected Cos7 cells; details: SEM
T1 sequence (Q60755 42-496 isoform Q60755-2): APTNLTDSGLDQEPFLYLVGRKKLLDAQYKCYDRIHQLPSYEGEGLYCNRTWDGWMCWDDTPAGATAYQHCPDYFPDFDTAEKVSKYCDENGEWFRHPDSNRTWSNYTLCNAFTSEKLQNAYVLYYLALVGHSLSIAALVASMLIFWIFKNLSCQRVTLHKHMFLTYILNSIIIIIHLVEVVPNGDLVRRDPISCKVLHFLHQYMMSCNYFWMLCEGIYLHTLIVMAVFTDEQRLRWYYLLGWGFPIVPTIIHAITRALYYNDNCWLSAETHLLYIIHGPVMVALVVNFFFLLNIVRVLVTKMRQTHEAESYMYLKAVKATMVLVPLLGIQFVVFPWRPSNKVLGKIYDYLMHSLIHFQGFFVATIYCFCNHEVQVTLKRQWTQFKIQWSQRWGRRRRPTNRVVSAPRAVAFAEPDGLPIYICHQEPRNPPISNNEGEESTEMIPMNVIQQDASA
T1 sequence (Q9WUP0 45-189): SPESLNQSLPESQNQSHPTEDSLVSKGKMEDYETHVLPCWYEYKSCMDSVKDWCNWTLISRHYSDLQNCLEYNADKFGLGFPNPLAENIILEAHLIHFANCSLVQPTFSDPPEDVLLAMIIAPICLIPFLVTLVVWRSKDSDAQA

[2] = target: T2, m-CTR:pcDNA (m-CTR alone) (Mus musculus, UniProt Q60755); test: as above; details: SEM
T2 sequence (Q60755 42-496 isoform Q60755-2 limits assumed): T1 sequence (Q60755 42-496 isoform Q60755-2)

[3] = target: m-CLR:pcDNA (Mus musculus, UniProt Q9R1W5); test: cAMP production, agonist stimulation, Cos7 cells with m-CLR without RAMP; details: concentrations as high as 10 μM
Chain of m-CLR:pcDNA (Q9R1W5 23-463): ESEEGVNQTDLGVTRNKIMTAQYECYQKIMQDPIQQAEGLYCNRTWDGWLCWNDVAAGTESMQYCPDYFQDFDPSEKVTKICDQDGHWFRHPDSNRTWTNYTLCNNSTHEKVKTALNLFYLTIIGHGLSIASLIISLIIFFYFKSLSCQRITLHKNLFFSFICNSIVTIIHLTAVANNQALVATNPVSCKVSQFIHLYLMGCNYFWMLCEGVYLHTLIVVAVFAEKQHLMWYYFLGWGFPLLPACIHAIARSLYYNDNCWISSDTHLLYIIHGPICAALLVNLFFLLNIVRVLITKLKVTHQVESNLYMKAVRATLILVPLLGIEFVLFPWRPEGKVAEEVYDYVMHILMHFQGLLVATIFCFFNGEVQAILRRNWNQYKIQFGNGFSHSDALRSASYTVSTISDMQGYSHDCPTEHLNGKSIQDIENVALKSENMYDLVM
How it was run: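 Mouse CLR was co-transfected 1:1 with empty pcDNA3.1(+) (no RAMP) into Cos-7 cells with polyethylenimine. Cells were seeded at 15,000–20,000/well, transfected 18–24 h later and used about 48 h after that. After 30 min in DMEM with 1 mM IBMX and 0.1% BSA, agonist peptides were applied for 15 min at 37 °C. Forskolin (100 µM final) served as positive control. cAMP was quantified by LANCE assay from a standard curve, in duplicate or triplicate.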

[4] = target: T3, m-CLR:m-RAMP2 (Mus musculus, UniProt Q9R1W5+Q9WUP0, P10T); test: cAMP production, agonist concentration-response, transfected Cos7 cells; details: for EC50: SEM
T3 sequence (Q9R1W5 23-463, one chain of several): as the sequence (Q9R1W5 23-463) above

[5] = target: T4, m-CTR:m-RAMP3 (Mus musculus, UniProt Q60755+Q9WUP1); test: as above; details: for EC50: SEM; for fold increase in potency relative to m-CTR alone: m-CTR:m-RAMP3 versus m-CTR:pcDNA
T4 sequence (Q60755 42-496 isoform Q60755-2 limits assumed): T1 sequence (Q60755 42-496 isoform Q60755-2)
T4 sequence (Q9WUP1 23-147): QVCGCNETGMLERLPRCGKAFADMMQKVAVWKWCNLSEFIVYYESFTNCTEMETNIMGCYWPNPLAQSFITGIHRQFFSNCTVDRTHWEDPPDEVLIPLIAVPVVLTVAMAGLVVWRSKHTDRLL

[6] = target: T5, m-CTR:m-RAMP1 (Mus musculus, UniProt Q60755+Q9WTJ5); test: as above; details: for EC50: SEM
T5 sequence (Q60755 42-496 isoform Q60755-2 limits assumed): T1 sequence (Q60755 42-496 isoform Q60755-2)
T5 sequence (Q9WTJ5 27-148): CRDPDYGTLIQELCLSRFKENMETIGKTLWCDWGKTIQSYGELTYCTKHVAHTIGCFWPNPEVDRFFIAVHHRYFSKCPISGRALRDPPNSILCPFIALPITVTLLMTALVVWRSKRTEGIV

[7] = target: T6, m-CLR:m-RAMP3 (Mus musculus, UniProt Q9R1W5+Q9WUP1); test: as above; details: SEM
T6 sequence (Q9R1W5 23-463, one chain of several): as the sequence (Q9R1W5 23-463) above

[8] = target: m-CLR:m-RAMP1 (Mus musculus, UniProt Q9R1W5+Q9WTJ5); test: as above; details: for EC50: SEM
Chain of m-CLR:m-RAMP1 (Q9R1W5 23-463, one chain of several): as the sequence (Q9R1W5 23-463) above

[9] = target: T3, m-CLR:m-RAMP2; test: Antagonism of agonist-stimulated cAMP production, transfected Cos7 cells
[10] = target: T6, m-CLR:m-RAMP3; test: as above; details: agonist m-AM, mean ± s.e.m., n = 5, SEM

Compound	EC50 [1] [nM]	EC50 [2] [nM]	cAMP response to stimulation [3]	EC50 [4] [nM]	EC50 [5] [nM]	fold increase in potency relative to m-CTR alone [5] [fold]	EC50 [6] [nM]	EC50 [7] [nM]	EC50 [8] [nM]	fold less potent than m-AM ([4]; m-CLR:m-RAMP2, cAMP pEC50)	fold increase in potency relative to m-CTR alone ([6]; m-CTR:m-RAMP1 versus m-CTR:pcDNA)	fold less potent than m/r-αCGRP ([8]; m-CLR:m-RAMP1, cAMP pEC50)	pA2 ([9]; agonist m-AM, m-CLR:m-RAMP2, mean ± s.e.m., n = 5, SEM)	fold more effective at m-CLR:m-RAMP2 over m-CLR:m-RAMP3 ([9]; from pA2, agonist m-AM)	pA2 [10]
YRQSMNQGSRSNGCRFGTCTFQKLAHQIYQLTDKDKDGMAPRNKISPQGY-NH2 (disulfide 14-19) [m-AM]	19.5	37.2	did not respond	1.55	3.55	11	27.5	0.468	6.61	–	–	–	–	–	–
PHAQLLRVGCVLGTCQVQNLSHRLWQLVRPAGRRDSAPVDPSSPHSY-NH2 (disulfide 10-15) [m-AM2_47]	42.7	56.2	–	10.5	2.14	26	6.92	1.32	4.47	~ seven	eight	–	–	–	–
CC(C)C[C@H](NC(=O)[C@H](CCCNC(=N)N)NC(=O)[C@H](Cc1c[nH]cn1)NC(=O)[C@H](CO)NC(=O)[C@H](CC(C)C)NC(=O)[C@H](CC(N)=O)NC(=O)[C@H](CCC(N)=O)NC(=O)[C@@H](NC(=O)[C@H](CCC(N)=O)NC(=O)[C@@H]1CSSC[C@H](NC(=O)CNC(=O)[C@@H](N)C(C)C)C(=O)N[C@@H](C(C)C)C(=O)N[C@@H](CC(C)C)C(=O)NCC(=O)N[C@@H]([C@@H](C)O)C(=O)N1)C(C)C)C(=O)N[C@@H](Cc1c[nH]c2ccccc12)C(=O)N[C@@H](CCC(N)=O)C(=O)N[C@@H](CC(C)C)C(=O)N[C@H](C(=O)N[C@@H](CCCNC(=N)N)C(=O)N1CCC[C@H]1C(=O)N[C@@H](C)C(=O)NCC(=O)N[C@@H](CCCNC(=N)N)C(=O)N[C@@H](CCCNC(=N)N)C(=O)N[C@@H](CC(=O)O)C(=O)N[C@@H](CO)C(=O)N[C@@H](C)C(=O)N1CCC[C@H]1C(=O)N[C@H](C(=O)N[C@@H](CC(=O)O)C(=O)N1CCC[C@H]1C(=O)N[C@@H](CO)C(=O)N[C@@H](CO)C(=O)N1CCC[C@H]1C(=O)N[C@@H](Cc1c[nH]cn1)C(=O)N[C@@H](CO)C(=O)N[C@@H](Cc1ccc(O)cc1)C(N)=O)C(C)C)C(C)C [m-AM2_40] (H-VGCVLGTCQVQNLSHRLWQLVRPAGRRDSAPVDPSSPHSY-NH2; disulfide 3-8; N-terminus assumed)	8.13	12.3	–	3.72	1.66	–	3.02	0.776	0.955	–	–	approximately 14 fold	–	–	–
h-AM22-52: commonly used AM-receptor antagonist, purchased from Bachem	–	–	–	–	–	–	–	–	–	–	–	–	5.71 ± 0.03	three	5.19 ± 0.21

— publication PMC8776895 (British journal of pharmacology, 2021)
